Reference: article PMC6684861 (Traffic (Copenhagen, Denmark), 2018)
Primed or numbered codes have the meaning given here. No end group written: not given here. FITC′ = fluorescein isothiocyanate label

Tests used:
Impα = conditions: ref [24]; cited from earlier work
U2OS cells [1] = conditions: compared with pol λ in U2OS cells; ref [24]; cited from earlier work
ImpαΔIBB = ImpαΔIBB (Mus musculus, UniProt P52293); experiment: X-ray crystallography of ImpαΔIBB-NLS peptide complexes; type: binding, murine; conditions: estimated from electron density
Summary of the method: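 ImpαΔIBB (15 mg/ml in 20 mM Tris pH 7.8, 125 mM NaCl, 5 mM DTT) was mixed with test NLS peptide at 1.25:1 molar excess. Crystals were grown by hanging-drop vapor diffusion. For two complexes the mother liquor was 0.7 or 0.8 M sodium citrate with 0.1 M HEPES pH 7.0. Rfree used 5% of reflections excluded from refinement. Geometry was checked with MolProbity.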

U2OS cells [2] = experiment: Nuclear/cytosolic ratio of pol X-GFP adducts in transfected U2OS cells; type: cell-based, human; conditions: among the four mammalian enzymes, in the cell-types investigated
Summary of the method: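 U2OS cells in RPMI 1640 with 10% FBS (37 °C, 5% CO2) were seeded at 10,000 cells/chamber. They were transfected (Lipofectamine 2000, 1:4 DNA:reagent) with wild-type or NLS-mutant polymerase-GFP plasmids, then fixed at 24 h (3.7% formaldehyde), permeabilized and stained with CellMask and a nuclear stain. Confocal GFP intensity was measured in nuclear and cytoplasmic ROIs of ≥30 cells/construct. Ratios were averaged with ±2 SD outliers removed, then analysed by ANOVA/Tukey.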

| Substance | binding affinity of NLS for the minor binding pocket of Impα (Impα) | nuclear/cytosolic ratio of pol β (U2OS cells [1]) | occupancy of the minor binding pocket (ImpαΔIBB) | extent of nuclear localization, in words (U2OS cells [2]) |
| --- | --- | --- | --- | --- |
| DNA polymerase β [pol β] | highly selective binding affinity for the minor binding pocket of Impα | ~ 3 |  |  |
| pol λ NLS: bipartite N-terminal NLS of pol λ (KAFPKRQKIHADASSKVLAKIPRREEGK-{FITC′}) |  |  | ~ 70% | greatest extent of nuclear localization |
